Results published in ChEMBL document CHEMBL1255404, “Spread of OXA-48-encoding plasmid in Turkey and beyond” (2010).
≈ marks a conversion by molar mass, not a printed value.

Key:
Type in all cases: functional
[1] = tested on: Escherichia coli; assay: Antimicrobial activity against Escherichia coli isolate J53 harboring p3A containing beta-lactamase OXA-48 located within transposon Tn1999 by Etest method
How it was run: (§1)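 β-Lactam MICs read with Etest strips. Strains are E. coli J53 recipient and J53 transconjugants carrying OXA-48-positive plasmids recovered from clinical enterobacterial isolates.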

[2] = tested on: Klebsiella pneumoniae; assay: Antimicrobial activity against Klebsiella pneumoniae isolate KpI-2 expressing beta-lactamase OXA-48 and CTX-M-15 by Etest method
[3] = tested on: Escherichia coli; assay: Antimicrobial activity against Escherichia coli isolate J53 harboring pCF containing beta-lactamase OXA-48 located within transposon Tn1999 by Etest method; how it was run: as §1
[4] = tested on: Klebsiella pneumoniae; assay: Antimicrobial activity against Klebsiella pneumoniae isolate Kp11978 expressing beta-lactamase OXA-48, SHV-2a and TEM-1 by Etest method
[5] = tested on: Escherichia coli; assay: Antimicrobial activity against Escherichia coli isolate J53 harboring pBEL containing beta-lactamase OXA-48 located within transposon Tn1999.2 by Etest method; how it was run: as §1
[6] = tested on: Enterobacter cloacae; assay: Antimicrobial activity against Enterobacter cloacae isolate 2 expressing beta-lactamase OXA-48 and SHV-5 by Etest method
[7] = tested on: Escherichia coli; assay: Antimicrobial activity against Escherichia coli isolate J53 harboring pI-1 containing beta-lactamase OXA-48 located within transposon Tn1999.2 by Etest method; how it was run: as §1
[8] = tested on: Escherichia coli; assay: Antimicrobial activity against Escherichia coli isolate A expressing beta-lactamase OXA-48 and TEM-150 by Etest method
[9] = tested on: Enterobacter cloacae; assay: Antimicrobial activity against Enterobacter cloacae isolate 1 expressing beta-lactamase OXA-48 and SHV-5 by Etest method
[10] = tested on: Escherichia coli; assay: Antimicrobial activity against Escherichia coli isolate J53 harboring pEnc2 containing beta-lactamase OXA-48 located within transposon Tn1999 by Etest method; how it was run: as §1
[11] = tested on: Escherichia coli; assay: Antimicrobial activity against Escherichia coli isolate J53 harboring p6A containing beta-lactamase OXA-48 located within transposon Tn1999 by Etest method; how it was run: as §1
[12] = tested on: Klebsiella pneumoniae; assay: Antimicrobial activity against Klebsiella pneumoniae isolate Kp3A expressing beta-lactamase OXA-48 by Etest method
How it was run: (§2)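 MICs of β-lactams read from Etest strips. The test organisms are carbapenem-resistant, OXA-48-positive clinical Enterobacteriaceae isolates recovered from Turkey, Lebanon, Egypt, France and Belgium.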

[13] = tested on: Escherichia coli; assay: Antimicrobial activity against Escherichia coli isolate J53 harboring pEcA containing beta-lactamase OXA-48 located within transposon Tn1999.2 by Etest method; how it was run: as §1
[14] = tested on: Escherichia coli; assay: Antimicrobial activity against Escherichia coli isolate TOP10 by Etest method
How it was run: (§3)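 β-Lactam MICs read with Etest strips. Strains are E. coli TOP10 host and TOP10 transformants made with plasmid DNA extract when conjugation failed. Transformants were selected on LB agar with ticarcillin 50 μg/ml.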

[15] = tested on: Klebsiella pneumoniae; assay: Antimicrobial activity against Klebsiella pneumoniae isolate KpE expressing beta-lactamase OXA-48 and CTX-M-15 by Etest method
[16] = tested on: Klebsiella pneumoniae; assay: Antimicrobial activity against Klebsiella pneumoniae isolate Kp5A expressing beta-lactamase OXA-48 and SHV-5 by Etest method
[17] = tested on: Klebsiella pneumoniae; assay: Antimicrobial activity against Klebsiella pneumoniae isolate KpB expressing OXA-48 and CTX-M-15 by Etest method
[18] = tested on: Klebsiella pneumoniae; assay: Antimicrobial activity against Klebsiella pneumoniae isolate KpL expressing beta-lactamase OXA-48 by Etest method
[19] = tested on: Escherichia coli; assay: Antimicrobial activity against Escherichia coli isolate J53 harboring pA-1 containing beta-lactamase OXA-48 located within transposon Tn1999 by Etest method; how it was run: as §1
[20] = tested on: Escherichia coli; assay: Antimicrobial activity against Escherichia coli isolate J53 harboring pL containing beta-lactamase OXA-48 located within transposon Tn1999.2 by Etest method; how it was run: as §1
[21] = tested on: Escherichia coli; assay: Antimicrobial activity against Escherichia coli isolate J53 harboring p7A containing beta-lactamase OXA-48 located within transposon Tn1999 by Etest method; how it was run: as §1
[22] = tested on: Escherichia coli; assay: Antimicrobial activity against Escherichia coli isolate J53 by Etest method; how it was run: as §1
[23] = tested on: Klebsiella pneumoniae; assay: Antimicrobial activity against Klebsiella pneumoniae isolate Kp7A expressing beta-lactamase OXA-48 by Etest method; how it was run: as §2
[24] = tested on: Escherichia coli; assay: Antimicrobial activity against Escherichia coli isolate J53 harboring pE containing beta-lactamase OXA-48 located within transposon Tn1999.2 by Etest method; how it was run: as §1
[25] = tested on: Citrobacter freundii; assay: Antimicrobial activity against Citrobacter freundii isolate expressing beta-lactamase OXA-48 by Etest method
[26] = tested on: Klebsiella pneumoniae; assay: Antimicrobial activity against Klebsiella pneumoniae isolate KpBEL expressing beta-lactamase OXA-48 by Etest method; how it was run: as §2
[27] = tested on: Klebsiella pneumoniae; assay: Antimicrobial activity against Klebsiella pneumoniae isolate Kp4A expressing beta-lactamase OXA-48 and CTX-M-15 by Etest method
[28] = tested on: Escherichia coli; assay: Antimicrobial activity against Escherichia coli isolate J53 harboring p4A containing beta-lactamase OXA-48 located within transposon Tn1999 by Etest method; how it was run: as §1
[29] = tested on: Escherichia coli; assay: Antimicrobial activity against Escherichia coli isolate J53 harboring pI-2 containing beta-lactamase OXA-48 located within transposon Tn1999.2 by Etest method; how it was run: as §1
[30] = tested on: Escherichia coli; assay: Antimicrobial activity against Escherichia coli isolate TOP10 harboring pBIC containing beta-lactamase OXA-48 located within transposon Tn1999.2 by Etest method; how it was run: as §3
[31] = tested on: Klebsiella pneumoniae; assay: Antimicrobial activity against Klebsiella pneumoniae isolate KpI-1 expressing beta-lactamase OXA-48 and CTX-M-15 by Etest method
[32] = tested on: Escherichia coli; assay: Antimicrobial activity against Escherichia coli isolate J53 harboring p5A containing beta-lactamase OXA-48 located within transposon Tn1999 by Etest method; how it was run: as §1
[33] = tested on: Providencia rettgeri; assay: Antimicrobial activity against Providencia rettgeri isolate expressing beta-lactamase OXA-48 and TEM-101 by Etest method
[34] = tested on: Klebsiella pneumoniae; assay: Antimicrobial activity against Klebsiella pneumoniae isolate Kp6A expressing beta-lactamase OXA-48 and TEM-150 by Etest method
[35] = tested on: Escherichia coli; assay: Antimicrobial activity against Escherichia coli isolate J53 harboring pEnc1 containing beta-lactamase OXA-48 located within transposon Tn1999 by Etest method; how it was run: as §1
[36] = tested on: Escherichia coli; assay: Antimicrobial activity against Escherichia coli isolate J53 harboring pBb containing beta-lactamase OXA-48 located within transposon Tn1999.2 by Etest method; how it was run: as §1
[37] = tested on: Klebsiella pneumoniae; assay: Antimicrobial activity against Klebsiella pneumoniae isolate KpBIC expressing beta-lactamase OXA-48 by Etest method; how it was run: as §2
[38] = tested on: Escherichia coli; assay: Antimicrobial activity against Escherichia coli isolate TOP10 harboring pPR containing beta-lactamase and TEM-101 by Etest method; how it was run: as §3

| Compound | MIC [1] [µg/mL] | MIC [2] [µg/mL] | MIC [3] [µg/mL] | MIC [4] [µg/mL] | MIC [5] [µg/mL] | MIC [6] [µg/mL] | MIC [7] [µg/mL] | MIC [8] [µg/mL] | MIC [9] [µg/mL] | MIC [10] [µg/mL] | MIC [11] [µg/mL] | MIC [12] [µg/mL] | MIC [13] [µg/mL] | MIC [14] [µg/mL] | MIC [15] [µg/mL] | MIC [16] [µg/mL] | MIC [17] [µg/mL] | MIC [18] [µg/mL] | MIC [19] [µg/mL] | MIC [20] [µg/mL] | other results |
| --- | --- | --- | --- | --- | --- | --- | --- | --- | --- | --- | --- | --- | --- | --- | --- | --- | --- | --- | --- | --- | --- |
| CC(C)(O/N=C(\C(=O)N[C@@H]1C(=O)N2C(C(=O)[O-])=C(C[n+]3ccccc3)CS[C@H]12)c1csc(N)n1)C(=O)O [CEFTAZIDIME] | 0.25 (≈ 0.457 µM) | 512 (≈ 937 µM) | 0.75 (≈ 1.37 µM) | 512 (≈ 937 µM) | 0.75 (≈ 1.37 µM) | 32 (≈ 58.5 µM) | 0.12 (≈ 0.22 µM) | 512 (≈ 937 µM) | > 512 | 0.75 (≈ 1.37 µM) | 0.12 (≈ 0.22 µM) | 0.25 (≈ 0.457 µM) | 0.75 (≈ 1.37 µM) | 0.06 (≈ 0.11 µM) | 512 (≈ 937 µM) | 512 (≈ 937 µM) | > 512 | 0.75 (≈ 1.37 µM) | 0.12 (≈ 0.22 µM) | 0.75 (≈ 1.37 µM) | MIC [21]: 0.12 µg/mL (≈ 0.22 µM); MIC [22]: 0.06 µg/mL (≈ 0.11 µM); MIC [23]: 0.12 µg/mL (≈ 0.22 µM); MIC [24]: 0.12 µg/mL (≈ 0.22 µM); MIC [25]: 512 µg/mL (≈ 937 µM); MIC [26]: 1 µg/mL (≈ 1.83 µM); MIC [27]: 512 µg/mL (≈ 937 µM); MIC [28]: 0.12 µg/mL (≈ 0.22 µM); MIC [29]: 0.12 µg/mL (≈ 0.22 µM); MIC [30]: 0.12 µg/mL (≈ 0.22 µM); MIC [31]: 512 µg/mL (≈ 937 µM); MIC [32]: 0.12 µg/mL (≈ 0.22 µM); MIC [33]: 512 µg/mL (≈ 937 µM); MIC [34]: 512 µg/mL (≈ 937 µM); MIC [35]: 0.75 µg/mL (≈ 1.37 µM); MIC [36]: 1 µg/mL (≈ 1.83 µM); MIC [37]: 0.12 µg/mL (≈ 0.22 µM); MIC [38]: 512 µg/mL (≈ 937 µM) |
| CC(=O)OCC1=C(C(=O)O)N2C(=O)[C@@H](NC(=O)Cc3cccs3)[C@H]2SC1 [CEPHALOTHIN] | 16 (≈ 40.4 µM) | > 512 | > 512 | > 512 | 16 (≈ 40.4 µM) | > 512 | 16 (≈ 40.4 µM) | > 512 | > 512 | 16 (≈ 40.4 µM) | 16 (≈ 40.4 µM) | > 512 | 16 (≈ 40.4 µM) | 4 (≈ 10.1 µM) | > 512 | > 512 | > 512 | 32 (≈ 80.7 µM) | 0.5 (≈ 1.26 µM) | 8 (≈ 20.2 µM) | MIC [21]: 16 µg/mL (≈ 40.4 µM); MIC [22]: 4 µg/mL (≈ 10.1 µM); MIC [23]: > 512 µg/mL; MIC [24]: 16 µg/mL (≈ 40.4 µM); MIC [25]: > 512 µg/mL; MIC [26]: 16 µg/mL (≈ 40.4 µM); MIC [27]: > 512 µg/mL; MIC [28]: 16 µg/mL (≈ 40.4 µM); MIC [29]: 16 µg/mL (≈ 40.4 µM); MIC [30]: 16 µg/mL (≈ 40.4 µM); MIC [31]: > 512 µg/mL; MIC [32]: 16 µg/mL (≈ 40.4 µM); MIC [33]: > 512 µg/mL; MIC [34]: > 512 µg/mL; MIC [35]: 16 µg/mL (≈ 40.4 µM); MIC [36]: 16 µg/mL (≈ 40.4 µM); MIC [37]: > 512 µg/mL; MIC [38]: 16 µg/mL (≈ 40.4 µM) |
| CCN1CCN(C(=O)N[C@@H](C(=O)N[C@@H]2C(=O)N3[C@@H]2SC(C)(C)[C@@H]3C(=O)O)c2ccccc2)C(=O)C1=O [PIPERACILLIN] | 512 (≈ 989 µM) | > 512 | > 512 | > 512 | 128 (≈ 247 µM) | > 512 | 512 (≈ 989 µM) | > 256 | > 512 | > 512 | > 512 | > 512 | 128 (≈ 247 µM) | 2 (≈ 3.86 µM) | > 512 | > 512 | > 512 | 96 (≈ 185 µM) | 8 (≈ 15.5 µM) | 64 (≈ 124 µM) | MIC [21]: > 512 µg/mL; MIC [22]: 1 µg/mL (≈ 1.93 µM); MIC [23]: > 512 µg/mL; MIC [24]: 512 µg/mL (≈ 989 µM); MIC [25]: > 512 µg/mL; MIC [26]: > 256 µg/mL; MIC [27]: > 512 µg/mL; MIC [28]: > 512 µg/mL; MIC [29]: 512 µg/mL (≈ 989 µM); MIC [30]: > 512 µg/mL; MIC [31]: > 512 µg/mL; MIC [32]: > 512 µg/mL; MIC [33]: > 256 µg/mL; MIC [34]: > 512 µg/mL; MIC [35]: > 512 µg/mL; MIC [36]: > 512 µg/mL; MIC [37]: > 512 µg/mL; MIC [38]: 128 µg/mL (≈ 247 µM) |
